According to ChEMBL document CHEMBL1275449, “Potent in vitro antifungal activities of naturally occurring acetylenic acids” (Antimicrob Agents Chemother, 2008):
Activity calls are given as the source filed them.

Tests used:
Type in all cases: functional, organism-based
Nakaseomyces glabratus [1] = experiment: Antifungal activity against Candida glabrata ATCC 90030 at 187.7 uM after 48 hrs by CLSI method
Outline: (§1)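 Candida inocula came from 24–72-h SD agar colonies suspended in saline. They were diluted by OD630 standard curve into RPMI 1640 (0.2% dextrose, 0.03% glutamine, 0.165 M MOPS, pH 7.0) to 1.5 × 10³ CFU/ml. Compounds were run as 11 twofold dilutions in 20% DMSO-saline, in duplicate, at 35°C for 48 h, with OD530 read before and after. Percent growth at the top concentration, IC50, MIC, and MFC (SD agar plating) were derived.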

Candida albicans [2] = experiment: Antifungal activity against Fluconazole resistant Candida albicans isolate 1 at 187.7 uM after 48 hrs by CLSI method
Outline: (§2)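 Candida in CLSI broth microdilution. Saline colony suspension set to 1.5 × 10³ CFU/ml (final) in MOPS-buffered RPMI 1640, pH 7.0. Test agent given as twofold serial dilutions in 20% DMSO-saline, duplicate wells. 35°C for 48 h. Growth read as OD530 before and after incubation. Percent inhibition scored at the highest test concentration.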

Pichia kudriavzevii [3] = experiment: Antifungal activity against Candida krusei ATCC 6258 at 187.7 uM after 48 hrs by CLSI method
Outline: (§3)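 Yeast suspensions made from 3-5 colonies off 24-72 h SD agar plates in saline. They were diluted by OD630 standard curve in RPMI 1640 (0.2% dextrose, 0.03% glutamine, 0.165 M MOPS, pH 7.0) to 1.5 × 10³ CFU/ml. Twofold dilutions (11 concentrations, 20% DMSO-saline) run in duplicate. OD530 read before and after 35°C, 48 h. Line values are top test concentrations; no-growth endpoints give MIC/MFC.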

Candida albicans [4] = experiment: Antifungal activity against Fluconazole resistant Candida albicans isolate 17 at 187.7 uM after 48 hrs by CLSI method; outline: as §2
Aspergillus fumigatus [5] = experiment: Antifungal activity against Aspergillus fumigatus ATCC 90906 at 187.7 uM after 48 hrs by CLSI method
Cryptococcus neoformans [6] = experiment: Antifungal activity against Cryptococcus neoformans ATCC 90113 at 187.7 uM after 72 hrs by CLSI method
Outline: (§4)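 SD broth replaced RPMI because growth in RPMI was poor; other CLSI conditions were kept. Inoculum was 1.5 × 10³ CFU/ml from colonies on SD agar, checked by plating. Twofold serial dilutions (11 concentrations) in 20% DMSO-saline were tested in duplicate. OD530 was read before and after incubation at 35°C for 72 h. Percent growth gave IC50; the MIC is the lowest concentration with no detectable growth.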

Aspergillus flavus = experiment: Antifungal activity against Aspergillus flavus ATCC 204304 at 187.7 uM after 48 hrs by CLSI method
Pichia kudriavzevii [7] = experiment: Antifungal activity against Candida krusei ATCC 6258 at 169.8 uM after 48 hrs by CLSI method; outline: as §1
Aspergillus niger = experiment: Antifungal activity against Aspergillus niger ATCC 16404 at 169.8 uM after 48 hrs by CLSI method
Cryptococcus neoformans [8] = experiment: Antifungal activity against Cryptococcus neoformans ATCC 90113 at 169.8 uM after 72 hrs by CLSI method; outline: as §4
Candida albicans [9] = experiment: Antifungal activity against Candida albicans ATCC 60193 at 169.8 uM after 48 hrs by CLSI method; outline: as §1
Aspergillus fumigatus [10] = experiment: Antifungal activity against Aspergillus fumigatus ATCC 90906 at 169.8 uM after 48 hrs by CLSI method
Candida albicans [11] = experiment: Antifungal activity against Candida albicans ATCC 32354 at 169.8 uM after 48 hrs by CLSI method; outline: as §1
Candida albicans [12] = experiment: Antifungal activity against Candida albicans ATCC 200955 at 169.8 uM after 48 hrs by CLSI method; outline: as §1
Candida albicans [13] = experiment: Antifungal activity against Candida albicans ATCC 60193 at 198.1 uM after 48 hrs by CLSI method; outline: as §1
Candida albicans [14] = experiment: Antifungal activity against Fluconazole resistant Candida albicans isolate 1 at 198.1 uM after 48 hrs by CLSI method; outline: as §2
Candida albicans [15] = experiment: Antifungal activity against Candida albicans ATCC 90028 at 198.1 uM after 48 hrs by CLSI method; outline: as §1
Candida parapsilosis [16] = experiment: Antifungal activity against Candida parapsilosis ATCC 22019 at 198.1 uM after 48 hrs by CLSI method; outline: as §3
Candida albicans [17] = experiment: Antifungal activity against Candida albicans ATCC 32354 at 198.1 uM after 48 hrs by CLSI method; outline: as §1
Candida albicans [18] = experiment: Antifungal activity against Candida albicans ATCC 32354 at 9.4 uM after 48 hrs by CLSI method; outline: as §2
[19] = tested on: Trichophyton mentagrophytes; experiment: Antifungal activity against Trichophyton mentagrophytes ATCC MYA-4439 at 9.4 uM after 5 days by CLSI method
Outline: (§5)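 Trichophyton growth scraped from 1–6-week potato dextrose slants and filtered through Miracloth. Inoculum 2.7 × 10⁴ CFU/ml (final) in 5% Alamar blue-RPMI 1640 buffered with MOPS, pH 7.0. Duplicate twofold dilutions from 20% DMSO-saline. Incubated 35°C for 5 days. Fluorescence read at 544 nm excitation, 590 nm emission. Inhibition assessed at the highest test concentration.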

Trichophyton rubrum [20] = experiment: Antifungal activity against Trichophyton rubrum ATCC 10218 at 9.4 uM after 5 days by CLSI method; outline: as §5
Candida albicans [21] = experiment: Antifungal activity against Candida albicans ATCC 90028 at 9.4 uM after 48 hrs by CLSI method; outline: as §2
Candida parapsilosis [22] = experiment: Antifungal activity against Candida parapsilosis ATCC 22019 at 9.4 uM after 48 hrs by CLSI method; outline: as §2
Candida albicans [23] = experiment: Antifungal activity against Candida albicans ATCC 32354 at 168.9 uM after 48 hrs by CLSI method; outline: as §1
Nakaseomyces glabratus [24] = experiment: Antifungal activity against Candida glabrata ATCC 90030 at 168.9 uM after 48 hrs by CLSI method; outline: as §1
[25] = tested on: Trichophyton mentagrophytes; experiment: Antifungal activity against Trichophyton mentagrophytes ATCC 9533 at 168.9 uM after 5 days by CLSI method
Trichophyton rubrum [26] = experiment: Antifungal activity against Trichophyton rubrum ATCC 10218 at 168.9 uM after 5 days by CLSI method
Candida parapsilosis [27] = experiment: Antifungal activity against Candida parapsilosis ATCC 22019 at 168.9 uM after 48 hrs by CLSI method; outline: as §3
[28] = tested on: Trichophyton mentagrophytes; experiment: Antifungal activity against Trichophyton mentagrophytes ATCC MYA-4439 at 168.9 uM after 5 days by CLSI method
Candida tropicalis = experiment: Antifungal activity against Candida tropicalis ATCC 750 at 168.9 uM after 48 hrs by CLSI method; outline: as §3
Pichia kudriavzevii [29] = experiment: Antifungal activity against Candida krusei ATCC 6258 at 168.9 uM after 48 hrs by CLSI method; outline: as §1
Candida albicans [30] = experiment: Antifungal activity against Candida albicans ATCC 60193 at 168.9 uM after 48 hrs by CLSI method; outline: as §1
Trichophyton rubrum [31] = experiment: Antifungal activity against Trichophyton rubrum ATCC MYA-4438 at 168.9 uM after 5 days by CLSI method

Measured: Activity

CCCCCCCCCCC#CCCCCC(=O)O
inactive: Nakaseomyces glabratus [1] | Candida albicans [2] | Pichia kudriavzevii [3] | Candida albicans [4] | Aspergillus fumigatus [5] | Cryptococcus neoformans [6] | Aspergillus flavus

CCCCCCCCCCCCC#CCCCCC(=O)O [6-NONADECYNOIC ACID]
inactive: Pichia kudriavzevii [7] | Aspergillus niger | Cryptococcus neoformans [8] | Candida albicans [9] | Aspergillus fumigatus [10] | Candida albicans [11] | Candida albicans [12]

CCCCCCCCCC#CCCCCC(=O)O
inactive: Candida albicans [13] | Candida albicans [14] | Candida albicans [15] | Candida parapsilosis [16] | Candida albicans [17]

CC(=O)N1CCN(c2ccc(OCC3COC(Cn4ccnc4)(c4ccc(Cl)cc4Cl)O3)cc2)CC1 (centres undefined) [KETOCONAZOLE]
inactive: Candida albicans [18] | [19] | Trichophyton rubrum [20] | Candida albicans [21] | Candida parapsilosis [22]

CCCCCC#CCC#CCC#CCC#CCCCC(=O)O
inactive: Candida albicans [23] | Nakaseomyces glabratus [24] | [25] | Trichophyton rubrum [26] | Candida parapsilosis [27] | [28] | Candida tropicalis | Pichia kudriavzevii [29] | Candida albicans [30] | Trichophyton rubrum [31]
